One compound from ChEMBL document CHEMBL3526048, “In vitro metabolism of rivoglitazone, a novel peroxisome proliferator-activated receptor γ agonist, in rat, monkey, and human liver microsomes and freshly isolated hepatocytes” (Drug Metab Dispos, 2011) can be followed below.

Series [1] addresses T1, UDP-glucuronosyltransferase 1A8 (Homo sapiens, UniProt Q9HAW9).
T1 sequence (Q9HAW9 whole entry): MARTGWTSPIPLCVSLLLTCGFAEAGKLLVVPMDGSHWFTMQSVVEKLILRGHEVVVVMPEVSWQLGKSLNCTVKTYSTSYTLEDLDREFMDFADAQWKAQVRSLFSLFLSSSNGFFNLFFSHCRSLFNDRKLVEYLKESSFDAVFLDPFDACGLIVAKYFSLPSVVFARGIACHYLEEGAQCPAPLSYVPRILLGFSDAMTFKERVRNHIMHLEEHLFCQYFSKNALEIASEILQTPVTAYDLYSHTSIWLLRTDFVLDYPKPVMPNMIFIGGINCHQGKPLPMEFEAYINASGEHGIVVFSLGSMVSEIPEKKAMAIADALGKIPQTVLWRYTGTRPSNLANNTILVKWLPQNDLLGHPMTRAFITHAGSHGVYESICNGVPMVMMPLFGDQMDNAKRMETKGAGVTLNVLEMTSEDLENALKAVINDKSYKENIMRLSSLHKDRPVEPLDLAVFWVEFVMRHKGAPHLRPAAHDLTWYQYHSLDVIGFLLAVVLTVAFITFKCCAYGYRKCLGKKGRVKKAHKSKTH
The series can be described thus: Activity of human UGT1A8 expressed in microsomes isolated from baculovirus infected insect cell assessed as enzyme-mediated (2S,3S,4S,5R,6R)-6-((1-carboxy-2-(4-((6-methoxy-1-methyl-1H-benzo[d]imidazol-2-yl)methoxy)phenyl)ethylthio)carbonylamino)-3,4,5-trihydroxytetrahydro-2H-pyran-2-carboxylic acid formation at 20 uM after 4 hrs by radio-HPLC/LC-MS/MS analysis in presence of UDPGA. It is filed as ADME.

Series [2] in a line: Drug metabolism in rat hepatocytes assessed as formation of 3-(4-((6-methoxy-1-methyl-1H-benzo[d]imidazol-2-yl)methoxy)phenyl)-2-(methylsulfonyl)propanamide at 30 uM after 3 hrs by radio-HPLC/LC-MS/MS analysis in presence of NADPH-generating system/SAM. The series is classed as ADME, cell-based, Hepatocyte.
The target of another series is Cytochrome P450 3A5 (Homo sapiens, UniProt P20815). The series can be described thus: Activity of human CYP3A5 expressed in microsomes isolated from baculovirus infected insect cell assessed as enzyme-mediated 2-mercapto-3-(4-((6-methoxy-1-methyl-1H-benzo[d]imidazol-2-yl)methoxy)phenyl)propanamide formation at 20 uM after 2 hrs by radio-HPLC/LC-MS/MS analysis in presence of NADPH-generating system and NADPH-generating system/SAM. The series is classed as ADME. Summed up:
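cDNA-expressed human CYP3A5 in baculovirus-insect-cell microsomes (1 mg/ml protein) was incubated with [¹⁴C]rivoglitazone (20 μM) in 50 mM potassium phosphate (pH 7.4) or 100 mM Tris-HCl (pH 7.5). NADPH-generating system: 2 mM NADP⁺, 20 mM glucose 6-phosphate, 2 units/ml G6PDH, 10 mM MgCl₂. Incubation ran 2 h at 37°C with shaking; insect-cell control supersomes served as control. Acetonitrile stop, supernatant concentrated, then radio-HPLC, LC-MS and LC-MS/MS.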

The next series has as its target T2, Cytochrome P450 1A2 (Homo sapiens, UniProt P05177).
T2 sequence (P05177 whole entry): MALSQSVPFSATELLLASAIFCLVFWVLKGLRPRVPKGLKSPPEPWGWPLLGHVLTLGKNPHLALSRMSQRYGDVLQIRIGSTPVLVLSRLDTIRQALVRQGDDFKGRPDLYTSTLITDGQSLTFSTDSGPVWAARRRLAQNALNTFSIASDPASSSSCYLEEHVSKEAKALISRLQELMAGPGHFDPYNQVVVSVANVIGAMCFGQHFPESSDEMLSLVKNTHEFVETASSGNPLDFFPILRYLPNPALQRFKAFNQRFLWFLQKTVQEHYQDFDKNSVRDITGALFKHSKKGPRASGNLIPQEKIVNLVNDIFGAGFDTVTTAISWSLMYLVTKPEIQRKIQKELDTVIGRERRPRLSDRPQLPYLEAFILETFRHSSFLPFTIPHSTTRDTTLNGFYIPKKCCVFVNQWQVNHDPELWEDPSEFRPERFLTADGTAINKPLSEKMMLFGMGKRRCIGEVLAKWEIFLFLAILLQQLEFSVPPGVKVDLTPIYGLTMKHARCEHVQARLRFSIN
The series can be described thus: Activity of human CYP1A2 expressed in microsomes isolated from baculovirus infected insect cell assessed as enzyme-mediated 5-(4-((6-hydroxy-1-methyl-1H-benzo[d]imidazol-2-yl)methoxy)benzyl)thiazolidine-2,4-dione formation at 20 uM after 2 hrs by radio-HPLC/LC-MS/MS analysis in presence of NADPH-generating system and NADPH-generating system/SAM. It is filed as ADME. The method, boiled down:
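Baculovirus/insect-cell microsomes expressing single human CYPs, 1 mg/ml protein, with 50 mM potassium phosphate (pH 7.4) or 100 mM Tris-HCl (pH 7.5). NADPH-generating system: 2 mM NADP⁺, 20 mM glucose 6-phosphate, 2 units/ml G6PDH, 10 mM MgCl₂. [¹⁴C]rivoglitazone at 20 μM, 2 h at 37°C with shaking. Control used insect-cell control supersomes. Stopped with acetonitrile; supernatant concentrated under nitrogen; metabolites analysed by radio-HPLC, LC-MS and LC-MS/MS.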

Another series has as its target Cytochrome P450 2C9 (Homo sapiens, UniProt P11712). Description: Activity of human CYP2C9 expressed in microsomes isolated from baculovirus infected insect cell assessed as enzyme-mediated 5-hydroxy-5-(4-((6-methoxy-1-methyl-1H-benzo[d]imidazol-2-yl)methoxy)benzyl)thiazolidine-2,4-dione formation at 20 uM after 2 hrs by radio-HPLC/LC-MS/MS analysis in presence of NADPH-generating system and NADPH-generating system/SAM. The series is classed as ADME.

The target in series [3] is T3, UDP-glucuronosyltransferase 1A3 (Homo sapiens, UniProt P35503).
T3 sequence (P35503 whole entry): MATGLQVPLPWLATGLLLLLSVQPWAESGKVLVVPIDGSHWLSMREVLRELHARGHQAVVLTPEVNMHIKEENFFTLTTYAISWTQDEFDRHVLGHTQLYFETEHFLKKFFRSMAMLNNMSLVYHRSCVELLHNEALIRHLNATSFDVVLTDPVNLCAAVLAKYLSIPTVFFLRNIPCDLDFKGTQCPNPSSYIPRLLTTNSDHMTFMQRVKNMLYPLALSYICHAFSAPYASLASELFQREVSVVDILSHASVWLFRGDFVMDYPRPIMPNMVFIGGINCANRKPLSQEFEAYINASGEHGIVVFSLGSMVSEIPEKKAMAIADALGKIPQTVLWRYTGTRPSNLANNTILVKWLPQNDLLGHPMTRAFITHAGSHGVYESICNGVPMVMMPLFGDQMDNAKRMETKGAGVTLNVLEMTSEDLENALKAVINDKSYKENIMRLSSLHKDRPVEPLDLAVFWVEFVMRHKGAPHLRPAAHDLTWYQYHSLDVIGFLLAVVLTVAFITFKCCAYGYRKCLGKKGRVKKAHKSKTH
The series can be described thus: Activity of human UGT1A3 expressed in microsomes isolated from baculovirus infected insect cell assessed as enzyme-mediated 2-hydroxy-3-(4-((6-methoxy-1-methyl-1H-benzo[d]imidazol-2-yl)methoxy)phenyl)propanamide formation at 20 uM after 4 hrs by radio-HPLC/LC-MS/MS analysis in presence of NADPH-generating system and NADPH-generating system/SAM in presence of UDPGA and UDPGA/SAM. It is filed as ADME.

Sequence of Cytochrome P450 3A5 (P20815 whole entry): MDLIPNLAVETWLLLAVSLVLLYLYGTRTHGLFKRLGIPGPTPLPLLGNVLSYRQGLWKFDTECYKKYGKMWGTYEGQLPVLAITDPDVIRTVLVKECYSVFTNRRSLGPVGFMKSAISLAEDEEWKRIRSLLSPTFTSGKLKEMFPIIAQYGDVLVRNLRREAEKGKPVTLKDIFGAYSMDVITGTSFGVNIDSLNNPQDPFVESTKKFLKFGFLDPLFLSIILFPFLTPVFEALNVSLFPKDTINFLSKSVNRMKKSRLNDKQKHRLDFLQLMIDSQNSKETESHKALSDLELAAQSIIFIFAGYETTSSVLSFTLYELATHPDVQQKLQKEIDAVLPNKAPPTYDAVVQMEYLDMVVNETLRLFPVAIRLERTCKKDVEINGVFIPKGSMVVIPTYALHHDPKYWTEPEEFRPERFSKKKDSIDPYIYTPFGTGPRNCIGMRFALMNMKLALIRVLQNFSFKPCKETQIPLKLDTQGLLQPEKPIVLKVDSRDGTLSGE
Sequence of Cytochrome P450 2C9 (P11712 whole entry): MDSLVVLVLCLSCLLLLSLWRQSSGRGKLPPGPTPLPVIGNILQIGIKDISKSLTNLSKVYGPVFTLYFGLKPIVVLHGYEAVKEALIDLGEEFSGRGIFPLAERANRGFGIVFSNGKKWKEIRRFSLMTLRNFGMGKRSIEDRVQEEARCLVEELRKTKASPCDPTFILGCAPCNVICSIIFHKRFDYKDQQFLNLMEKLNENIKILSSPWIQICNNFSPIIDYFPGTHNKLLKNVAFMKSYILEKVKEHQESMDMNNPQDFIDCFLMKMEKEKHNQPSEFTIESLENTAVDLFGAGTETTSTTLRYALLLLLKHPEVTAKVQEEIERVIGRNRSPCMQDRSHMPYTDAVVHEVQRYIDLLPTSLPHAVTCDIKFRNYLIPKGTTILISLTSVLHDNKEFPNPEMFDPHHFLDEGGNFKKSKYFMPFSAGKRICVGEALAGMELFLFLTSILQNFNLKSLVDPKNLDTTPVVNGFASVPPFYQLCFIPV

In the case of `COc1ccc2nc(COc3ccc(C[14CH]4SC(=O)NC4=O)cc3)n(C)c2c1.Cl` (racemic), the Drug metabolism result in series [1] is “metabolite_not_detected”; in series [2] it was “metabolite_detected”; on Cytochrome P450 3A5 it was “metabolite_detected”; at Cytochrome P450 1A2, “metabolite_detected”; on Cytochrome P450 2C9, “metabolite_detected”; in series [3], “metabolite_not_detected”.
